Data on 24 molecules can be found in ChEMBL document CHEMBL4049429, “Enantiospecific Recognition at the A2B Adenosine Receptor by Alkyl 2-Cyanoimino-4-substituted-6-methyl-1,2,3,4-tetrahydropyrimidine-5-carboxylates” (J Med Chem, 2017).

Test [1] has as its target T1, Adenosine receptor A3 (Homo sapiens) (UniProt P0DMS8).
T1 sequence (whole entry): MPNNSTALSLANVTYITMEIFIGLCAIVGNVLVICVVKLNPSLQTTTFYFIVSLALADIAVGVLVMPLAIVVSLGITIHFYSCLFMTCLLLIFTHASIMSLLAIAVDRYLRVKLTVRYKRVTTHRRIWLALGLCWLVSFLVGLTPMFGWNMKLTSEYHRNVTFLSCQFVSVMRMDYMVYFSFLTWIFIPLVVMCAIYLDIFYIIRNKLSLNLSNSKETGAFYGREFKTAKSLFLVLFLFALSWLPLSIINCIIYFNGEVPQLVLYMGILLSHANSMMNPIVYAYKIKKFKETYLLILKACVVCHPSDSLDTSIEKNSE
Kind of test: Displacement of [3H]NECA from human adenosine A3 receptor expressed in human Hela cell membranes at 1 uM after 180 mins. The gist of the method:
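Membranes from HeLa cells expressing human A3 receptor, labelled with 30 nM [3H]NECA. Nonspecific binding defined with 100 μM R-PIA. Incubated 25 °C, 180 min. Percent inhibition of specific binding at 1 μM, average of n = 2.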
In general terms: Displacement assays read how much labelled ligand stays bound in the presence of the test substance.

Test [2] deals with T2, Adenosine receptor A1 (Homo sapiens) (UniProt P30542).
T2 sequence (whole entry): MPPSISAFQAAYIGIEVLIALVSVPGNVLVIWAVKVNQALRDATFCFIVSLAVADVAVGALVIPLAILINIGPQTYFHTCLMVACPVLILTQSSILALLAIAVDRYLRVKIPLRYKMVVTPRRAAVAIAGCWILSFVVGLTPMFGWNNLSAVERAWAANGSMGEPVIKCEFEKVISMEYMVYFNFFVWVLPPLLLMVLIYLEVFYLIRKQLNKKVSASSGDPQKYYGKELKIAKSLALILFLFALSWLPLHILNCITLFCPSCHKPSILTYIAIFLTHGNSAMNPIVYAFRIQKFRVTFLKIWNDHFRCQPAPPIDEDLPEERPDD
Kind of test: Displacement of [3H]DPCPX from human adenosine A1 receptor expressed in CHO cell membranes at 1 uM after 60 mins. The gist of the method: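 Membranes from CHO cells expressing human A1 receptor, labelled with 2 nM [3H]DPCPX. Nonspecific binding defined with 10 μM R-PIA. Incubated 25 °C, 60 min. Percent inhibition of specific binding at 1 μM, average of n = 2.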

Test [3] concerns the target T3, Adenosine receptor A2b (Homo sapiens) (UniProt P29275).
T3 sequence (whole entry): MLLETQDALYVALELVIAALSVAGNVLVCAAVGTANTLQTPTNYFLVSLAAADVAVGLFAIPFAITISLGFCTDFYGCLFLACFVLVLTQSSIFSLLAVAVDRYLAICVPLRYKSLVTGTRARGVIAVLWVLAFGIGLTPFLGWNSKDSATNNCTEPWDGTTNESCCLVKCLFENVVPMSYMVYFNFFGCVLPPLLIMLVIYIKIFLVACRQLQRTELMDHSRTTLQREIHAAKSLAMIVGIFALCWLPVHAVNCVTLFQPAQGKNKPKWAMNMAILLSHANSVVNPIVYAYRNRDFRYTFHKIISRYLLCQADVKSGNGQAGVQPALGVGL
The test can be described thus: Displacement of [3H]DPCPX from human adenosine A2B receptor expressed in HEK293 cell membranes at 1 uM after 30 mins. In short, it runs like this:
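HEK-293 membranes expressing human A2B receptor, labelled with 35 nM [3H]DPCPX. Nonspecific binding with 400 μM NECA. 25 °C, 30 min. Percent inhibition of specific binding at 1 μM, average of n = 2.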

For test [4], the target named is Adenosine receptor A2a (Homo sapiens) (UniProt P29274). Kind of test: Displacement of [3H]4-(2-[7-amino-2-(2-furyl)[1,2,4]triazolo[2,3-a][1,3,5]triazin-5-ylamino]ethyl)phenol from human adenosine A2A receptor expressed in human Hela cell membranes at 1 uM after 30 mins. In short, it runs like this: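 Membranes from HeLa cells expressing human A2A receptor, labelled with 3 nM radioligand. Nonspecific binding defined with 50 μM NECA. Incubated 25 °C, 30 min. Percent inhibition of specific binding at 1 μM, average of n = 2.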

The target of test [5] is T4, Adenosine receptor A2b (Homo sapiens, UniProt P29275).
T4 sequence (P29275 whole entry): T3 sequence (whole entry)
Kind of test: Displacement of [3H]DPCPX from human adenosine A2B receptor expressed in HEK293 cell membranes after 30 mins.

Test [6] has as its target T3, Adenosine receptor A2b (Homo sapiens). Kind of test: Antagonist activity at human adenosine A2B receptor expressed in HEK293 cell […] assessed as inhibition of NECA-stimulated cAMP accumulation preincubated for 15 mins followed by NECA stimulation for 15 mins by enzyme immunoassay. Format: functional, cell-based. In short, it runs like this: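 Whole HEK-293 cells transfected with human A2B receptor, grown at 37 °C, 5% CO2 in EMEM F-12 with 10% FCS and 1% L-glutamine. Washed, then preincubated 15 min at 37 °C in EMEM-F12/25 mM HEPES pH 7.4 with 30 μM rolipram plus test compound. Stimulated with 10 μM NECA for 15 min. Lysed, intracellular cAMP read by enzyme immunoassay at 450 nm. KB derived from IC50 by the Leff and Dougall method. n = 3, each in duplicate.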
For orientation: Changes in cAMP serve as a functional read-out for many G protein-coupled receptors.

Sequence of Adenosine receptor A2a (Homo sapiens) (P29274 whole entry): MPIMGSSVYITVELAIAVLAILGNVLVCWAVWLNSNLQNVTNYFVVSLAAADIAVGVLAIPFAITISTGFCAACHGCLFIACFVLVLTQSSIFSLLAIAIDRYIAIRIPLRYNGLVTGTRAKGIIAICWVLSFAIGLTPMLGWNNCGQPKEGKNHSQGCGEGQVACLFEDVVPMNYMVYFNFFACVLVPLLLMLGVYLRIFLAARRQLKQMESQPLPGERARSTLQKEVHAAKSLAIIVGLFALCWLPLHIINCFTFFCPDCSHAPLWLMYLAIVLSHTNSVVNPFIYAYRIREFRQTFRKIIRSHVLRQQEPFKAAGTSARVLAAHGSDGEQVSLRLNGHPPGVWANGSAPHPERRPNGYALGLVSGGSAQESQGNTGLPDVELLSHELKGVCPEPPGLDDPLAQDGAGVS

For orientation: inhibition means the change of the read-out against control, counted positive when it falls. For the molecule `CC1=C(C(=O)OC(C)C)C(c2ccsc2)NC(=O)N1` (stereo unspecified), the inhibition in test [1] is 1%.
With `CCOC(=O)C1=C(C)NC(=O)NC1c1ccccc1` (stereo unspecified), the inhibition in test [1] was determined as 2%; in test [2] it was 1%; in test [3], 2%; in test [4] it was 10%.
By Ki is commonly meant a measure of affinity in units of concentration, obtained from inhibition or displacement. Higher therefore signals weaker binding. As for `CC1=C(C(=O)OC(C)C)[C@@H](c2ccco2)N/C(=N/C#N)N1`, the inhibition turned out to be 4% in test [1], 2% in test [2] and 4% in test [4]. The same molecule gave a Ki in test [5] of 0.0151 µM.
As for `CC1=C(C(=O)OC(C)C)C(c2ccco2)NC(=O)N1` (stereo unspecified), the inhibition is 1% in test [1], 20% in test [2] and 30% in test [4].
As for `CC1=C(C(=O)OC(C)C)C(C2CCCC2)N/C(=N/C#N)N1` (racemic), the inhibition came to 3% in test [1], 3% in test [2], 11% in test [3] and 5% in test [4].
For `CCOC(=O)C1=C(C)NC(=O)NC1c1ccsc1` (stereo unspecified), the inhibition came out at 24% in test [1], 22% in test [2] and 39% in test [4].
As to `CCOC(=O)C1=C(C)NC(=O)NC1c1ccco1` (stereo unspecified), the results for the inhibition in test [2] and in test [4] were 18% and 41%, respectively.
As to `CC1=C(C(=O)OC(C)C)[C@H](c2ccco2)N/C(=N/C#N)N1`, the inhibition in test [1] turned out to be 1%; in test [2] it was 18%; in test [3], 23%; in test [4] it was 10%.
Take `CCOC(=O)C1=C(C)N/C(=N\C#N)NC1c1cccs1` (racemic): the inhibition stood at 3% in test [1], 26% in test [2] and 33% in test [4]. In test [5], the inhibitory constant (Ki) worked out at 0.051 µM.
Take `CCOC(=O)C1=C(C)NC(=O)NC1c1ccoc1` (stereo unspecified): the inhibition in test [4] came out at 39%.
For `CCOC(=O)C1=C(C)N/C(=N\C#N)NC1c1ccco1` (racemic), the inhibition in test [1] is 20%; in test [2], 27%; in test [4], 20%. For the same molecule, in test [5], the inhibition constant Ki was determined as 0.9 µM.
As for `CCOC(=O)C1=C(C)N/C(=N\C#N)NC1C1CCCC1` (racemic), the inhibition in test [1] came to 4%; in test [2], 11%; in test [3], 19%; in test [4] it was 10%.
Turning to `CC1=C(C(=O)OC(C)C)C(c2ccsc2)N/C(=N/C#N)N1` (racemic), the inhibition was found to be 13% in test [1], 11% in test [2] and 18% in test [4]. This molecule gave a Ki in test [5] of 0.647 µM.
Take `CC1=C(C(=O)OC(C)C)C(c2ccccc2)NC(=O)N1` (stereo unspecified): the inhibition worked out at 2% in test [1], 2% in test [2], 2% in test [3] and 1% in test [4].
Consider `CCOC(=O)C1=C(C)N/C(=N\C#N)NC1c1ccccc1` (racemic), for which the inhibition in test [1] is 13%; in test [2], 18%; in test [3], 25%; in test [4], 13%.
For the molecule `CC1=C(C(=O)OC(C)C)C(C2CCCC2)NC(=O)N1` (stereo unspecified), the inhibition in test [1] came to 7%; in test [2] it was 1%; in test [3] it was 3%; in test [4], 1%.
`CC1=C(C(=O)OC(C)C)C(c2cccs2)N/C(=N/C#N)N1` (racemic): the inhibition amounted to 27% in test [1], 31% in test [2] and 16% in test [4]. In test [5], this molecule had a Ki of 0.349 µM.
Taken in the same sequence, the figures for `CCOC(=O)C1=C(C)N/C(=N\C#N)NC1c1ccsc1` (racemic) were 23%, 29%, 30% and 0.461 µM.
For the molecule `CC1=C(C(=O)OC(C)C)C(c2ccccc2)N/C(=N/C#N)N1` (racemic), the inhibition in test [1] amounted to 6%; in test [2] it was 20%; in test [3], 32%; in test [4] it was 12%.
For `CCOC(=O)C1=C(C)N/C(=N\C#N)NC1c1ccoc1` (racemic), the inhibition in test [1] was found to be 14%; in test [2], 28%; in test [4], 31%. Also, the affinity in test [5] corresponds to a Ki of 0.102 µM.
Regarding `CCOC(=O)C1=C(C)NC(=O)NC1C1CCCC1` (stereo unspecified), the inhibition in test [1] worked out at 18%; in test [2], 3%; in test [3], 2%; in test [4], 1%.
The term Kb denotes the equilibrium dissociation constant of an antagonist, usually derived from a functional assay. On to `CC1=C(C(=O)OC(C)C)C(c2ccco2)N/C(=N/C#N)N1` (racemic), for which the Kb in test [6] was determined as 0.116 µM. Also, the inhibition came to 4% in test [1], 21% in test [2] and 19% in test [4]. In test [5], this molecule came in with a Ki of 0.0243 µM.
As for `CC1=C(C(=O)OC(C)C)C(c2ccoc2)N/C(=N/C#N)N1` (racemic), the results for the inhibition in test [1], in test [2] and in test [4] were 41%, 34% and 25%, respectively. In addition, the Ki in test [5] is 0.0594 µM.
Turning to `CCOC(=O)C1=C(C)NC(=O)NC1c1cccs1` (stereo unspecified), the values for the inhibition in test [1], in test [2] and in test [3] were 1%, 1% and 44%, respectively.
